A selection: hits, their analogues and other compounds. The true share with any hit is near 2%.
Casp6 inh: human caspase-6 inhibitors, primary screen, biochemical, VEID-R110 fluorescence, single point, set 2; purified caspase-6, Z-VEID-R110 cleavage fluorescence; actives 0.53% (n = 350,000); AID 686996, 2013; inhibition, % at 12.5 µM; P55212;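 active = mean inhibition across replicates at least about 35%, with every replicate also reaching that limit, limit read from the data; inconclusive = only one of the two criteria met; inactive = neither criterion met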
Target sequence (P55212 24-179 limits assumed): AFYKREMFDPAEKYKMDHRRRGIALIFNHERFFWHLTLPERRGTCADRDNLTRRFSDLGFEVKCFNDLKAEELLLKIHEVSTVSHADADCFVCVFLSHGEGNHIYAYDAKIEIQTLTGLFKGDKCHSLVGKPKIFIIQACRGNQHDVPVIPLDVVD
Target sequence (P55212 194-293 limits assumed): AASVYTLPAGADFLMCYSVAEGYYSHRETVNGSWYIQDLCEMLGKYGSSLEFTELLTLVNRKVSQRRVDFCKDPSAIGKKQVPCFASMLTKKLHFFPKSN
DENV2 CPE rescue: inhibitors of DENV2 cytopathic effect, primary screen, cell-based, plate reader, single concentration; DENV2-infected cells, cytopathic effect rescue; CPE inhibition, % at 9.99 µM; actives 1.7% (n = 350,000); in the data active = CPE inhibition above about 20%, passing the limit was not always enough; inconclusive = no clear call, values can overlap the other calls; tested in BHK-21 cells
FN deposit inh: inhibitors of fibronectin matrix deposition, primary screen, AH1F cells, Alexa488-fibronectin fluorescence, plate reader. AH1F fibroblasts, overnight. inhibition, % at 12.6 µM. actives 0.086% (n = 350,000);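 active = mean inhibition across replicates of 30% or more, regardless of how many single replicates reach that level; inconclusive = mean under 30% yet at least half of replicates reach 30%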
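Schedule: 1 h cell adhesion before compound, then overnight fibronectin incubation; test system: AH1F fibroblast monolayer depositing Alexa488-labelled fibronectin into matrix; quantity: 10000 AH1F cells per well; probe or stimulus: fluorescent fibronectin at 24 nM final; signal: fluorescence, ex 485 nm, em 525 nm; evaluation: percent inhibition as loss of matrix-bound fibronectin fluorescence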
Xi reactivation: activators of inactive X chromosome reactivation, primary screen, imaging, XiGFP fibroblasts, GFP high-content imaging, set 2 | AID 743238, 2013 | activation, % at 7.58 µM | actives 0.055% (n = 360,000) | XiGFP mouse fibroblasts, % GFP-positive cells imaging, 3 d; cells co-treated with 5-aza-dC sensitizer; scaled so ellipticine positive control = 100%;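 active = mean normalized replicate activation at least 10% and every replicate at or above 10%; inconclusive = only one of the two criteria met; inactive = mean below 10% and not all replicates reach 10%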
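System: 68-5-11 XiGFP fibroblast line; Timing: 3 days compound exposure; Compound dosing: one concentration, pinned; Benchmarks: positive control ellipticine, 6 µM final; Buffer or medium: DMEM containing 5-aza-dC.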
CaV13 ICDI inh: Primary screen for inhibitors of IQ motif and Ca2+-dependent inactivation inhibitor domain binding in CACNA1D, Förster resonance energy transfer in living cells, … | inhibition, % at 12.3 µM | HEK cells, CFP/YFP FRET ICDI-IQ, plate reader, 10 min; percent FRET-ratio fall versus neutral wells | actives 0.098% (n = 340,000);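 active = mean replicate inhibition of at least 30% and at least 1% of replicates passing that level; inconclusive = only one of the two criteria is met; inactive = neither criterion is met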
Numbers stand for hits; n = inactive; u = inconclusive; x = no result shown.

SMILES	Casp6 inh	DENV2 CPE rescue	FN deposit inh	Xi reactivation	CaV13 ICDI inh
CC(=O)N[C@H]1C[C@@H]2O[C@H](CO)CC[C@@H]2O[C@@H]1CCc1ccc(C#CC2(O)CCCC2)cc1	n	u	x	x	x
COc1ccccc1NC(=O)N[C@H]1C=C[C@H](CC(=O)N2CCC(Cc3ccccc3)CC2)O[C@@H]1CO	n	n	n	n	x
CC(=O)Nc1cc2c3c(cccc3c1)-c1ccccc1-2	n	n	n	99.5	n
COc1ccc2c3c([nH]c2c1)[C@@H](CO)N(Cc1ccncc1)CC31CN(S(C)(=O)=O)C1	x	x	x	n	x
COCC(C)n1c(SCc2nc(N)nc(Nc3ccccc3C)n2)nc2ccccc2c1=O (stereo not drawn)	x	x	33	x	n
Cc1cccc(N2C(=O)C3CCC(c4ccccc4)CC3C2=O)c1 (stereo not drawn)	n	n	n	n	n
CCCNC(=O)[C@H]1[C@H](CO)[C@H]2Cn3c(cccc3=O)[C@@H]1N2CCC(F)(F)F	n	20.1	n	n	x
CN(C)C(=O)[C@@H]1[C@@H](CO)[C@@H]2Cn3c(ccc(-c4cccc(F)c4)c3=O)[C@@H]2N1C(=O)c1ccccn1	x	x	x	n	x
CCO[C@H]1OC(C(=O)NC2CC2)=C[C@@H](C2CCCCC2)[C@@H]1CCCO	n	23	n	n	n
O=C1CNC[C@H]2[C@@H](c3ccc(C#CC4CCCC4)cc3)[C@@H](CO)N12	n	n	n	n	x
Cc1ccc(C(=O)N/C(=C/c2cccs2)C(=O)NCCCn2ccnc2)cc1	n	31	n	n	n
CN1[C@@H]2c3ccc(C4=CCCC4)c(=O)n3C[C@@H]2[C@@H](CO)[C@@H]1C(=O)NCc1ccccc1F	n	50	x	n	x
CCCC#Cc1ccc2c(c1)O[C@@H](CN(C)C(=O)C1CCC1)[C@@H](C)CN([C@@H](C)CO)S2(=O)=O	n	n	n	n	x
CO[C@H]1CN(C)C(=O)c2cc(NC(=O)c3ccccc3F)ccc2OC[C@@H](C)N(C(=O)c2ccccc2F)C[C@@H]1C	n	n	n	n	x
Cc1ccc(Nc2nc(-c3sc(N)nc3C)cs2)cc1	n	47	n	n	n
C/C(Cl)=C\Cn1c(O)c(N=NC(N)=S)c2ccccc21	n	n	n	n	n
COc1cc(C(=O)N2CCN(C3CCCCC3)CC2)cc(OC)c1OC	n	n	n	n	n
CCOC(=O)N1CCC(NC(=O)c2cccc3c2C(=O)N(CCOC)C3)CC1	n	62	n	n	n
COc1cc2c(cc1OC)CN(C(=O)[C@H]1[C@@H]3C(=O)O[C@@H](c4ccccc4)[C@@H](c4ccccc4)N3[C@@H](c3ccccc3OCCO)[C@]13C(=O)Nc1ccc(C#CC4(O)CCCCCC4)cc13)CC2	n	n	x	x	x
COc1ccc(C2c3[nH]c4ccccc4c3C[C@H]3C(=O)N(c4ccccc4C(=O)N4CCC(C(=O)O)CC4)C(=O)N23)cc1 (stereo partly drawn)	n	n	x	x	x
O=C1c2cc(O)c(O)cc2OC(c2ccc(O)c(O)c2)C1O (stereo not drawn)	55	n	n	n	n
O=C(O)c1ccc(-c2ccc(/C=C3\NC(=O)N(Cc4ccc(Cl)cc4)C3=O)o2)cc1Cl	65	n	n	n	n
CN(C)C(=O)N1CCN(S(=O)(=O)c2ccc3ccccc3c2)CC1	n	n	n	n	n
O=C(c1cccc(F)c1)N1C[C@H]2[C@@H](c3ccccc31)[C@@H](CO)N2C(=O)C1CC1	n	n	n	n	x
CCC(=O)N1C[C@@H]2[C@H](c3ccccc31)[C@@H](CO)N2C(=O)Nc1ccccc1	n	x	x	n	x
SMILES	Casp6 inh	DENV2 CPE rescue	FN deposit inh	Xi reactivation	CaV13 ICDI inh
Cc1cccc(NC2=C/C(=N/S(=O)(=O)c3cccs3)c3ccccc3C2=O)c1	x	x	n	n	n
CCN(Cc1ccc(OC)c(COC)c1)CC1CCCN(CCc2cccc(OC)c2)C1 (stereo not drawn)	n	25	n	n	n
CC(=O)c1cccc(-c2ccnc3c2CC(C(=O)NCc2ccc(F)c(F)c2)O3)c1 (stereo not drawn)	n	n	n	n	43.7
C[C@H](CO)N1C[C@H](C)[C@H](CN(C)C(=O)CCC(F)(F)F)OCCCC[C@H](C)Oc2ccc(NC(=O)CCCN(C)C)cc2C1=O	x	n	n	n	x
O=C(c1cccc(F)c1)N1CCCCN2[C@H](CO)[C@H](c3ccc(-c4ccccc4)cc3)[C@H]2C1	n	40.9	x	n	x
O=C(CCN1C(=O)/C(=C\C=C\c2ccccc2)SC1=S)Nc1ccc(C(=O)O)cc1	49	u	n	n	n
COc1ccc2c(=O)cc(-c3ccncc3)oc2c1OC	n	33	n	n	n
O=C(C[C@H]1CC[C@H]2[C@@H](COC[C@@H](O)CN2C(=O)Nc2cccc(F)c2)O1)NCc1ccccc1Cl	x	n	n	n	x
O=C1C=CC(=O)c2c(O)c(CO)c(CO)c(O)c21	99.1	n	n	n	n
COc1ccc2c(c1)/C(=C/c1cc(OC)c(OC)c(OC)c1)C(=O)N2	n	29	n	n	n
C[C@H]1CN([C@@H](C)CO)C(=O)c2cc(C#CCN(C)C)cnc2O[C@H]1CN(C)C(=O)c1cccc(F)c1	n	34	n	n	x
O=C(N/N=C/c1ccoc1)c1ccccc1O	50	n	n	n	n
Cc1noc(C)c1NC(=O)Nc1cccc2c1O[C@H](CN(C)Cc1ccc3c(c1)OCO3)[C@@H](C)CN([C@@H](C)CO)C2=O	n	21.5	x	n	x
Cc1cc(C)cc(C(=O)N/N=C/c2ccoc2)c1	n	n	x	n	x
CCC(=O)N1Cc2cc(C(=O)NCC(F)(F)F)nc(-c3cccc(-c4cncnc4)c3)c2[C@@H]1CCO	n	n	x	n	n
O=C(OCC(=O)N1CCOCC1)c1cc(=O)[nH]c2ccccc12	n	28	n	n	n
CCCCN1C[C@H](Cc2ccccc2)[C@@H](CC(=O)Nc2ccc(OC)cc2)C1=O	n	n	n	n	n
CCN(CC(=O)Nc1ccc(NC(C)=O)cc1)C(=O)Cc1c(Cl)cccc1Cl	n	55	n	n	n
CC(C)(C)OC(=O)[C@H](Cc1ccccc1)NC(=O)c1nc[nH]c1C(=O)NCC(=O)OCc1ccccc1	n	n	n	n	n
OC[C@@H]1[C@@H](c2ccc(-c3ccc(F)cc3)cc2)[C@H]2CN(Cc3ccncc3)CCCCN12	n	n	x	n	x
CO[C@H]1CN(C)C(=O)c2cc(NC(C)=O)ccc2OC[C@H](C)N(S(=O)(=O)c2cn(C)cn2)C[C@H]1C	35.8	n	n	n	x
COc1ccccc1C(=O)COC(=O)CCN=C1NS(=O)(=O)c2ccccc21	n	n	n	n	n
